# Screens from PubChem.
# This is a sample that favours compounds with a hit; in the whole collection about 2.3% have one here.
# TRPC4 act = activators of mouse TRPC4 channel, primary screen, Fluo4 calcium, HEK293 TRPC4beta/mu-opioid cells; AID 2237, 2010; Fluo4 calcium fluorescence; stronger effect = higher value; B-score at 10 µM; 310,000 compounds, 0.49% hits; Short transient receptor potential channel 4 (Mus musculus), Q9QUQ5;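 active = B-score above 5 SD of library B-scores, and initial fluorescence ratio not above library mean plus 5 SD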;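 also: positive B-score marks a calcium rise read as TRPC4 activation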
# Target sequence (Q9QUQ5 whole entry, looked up): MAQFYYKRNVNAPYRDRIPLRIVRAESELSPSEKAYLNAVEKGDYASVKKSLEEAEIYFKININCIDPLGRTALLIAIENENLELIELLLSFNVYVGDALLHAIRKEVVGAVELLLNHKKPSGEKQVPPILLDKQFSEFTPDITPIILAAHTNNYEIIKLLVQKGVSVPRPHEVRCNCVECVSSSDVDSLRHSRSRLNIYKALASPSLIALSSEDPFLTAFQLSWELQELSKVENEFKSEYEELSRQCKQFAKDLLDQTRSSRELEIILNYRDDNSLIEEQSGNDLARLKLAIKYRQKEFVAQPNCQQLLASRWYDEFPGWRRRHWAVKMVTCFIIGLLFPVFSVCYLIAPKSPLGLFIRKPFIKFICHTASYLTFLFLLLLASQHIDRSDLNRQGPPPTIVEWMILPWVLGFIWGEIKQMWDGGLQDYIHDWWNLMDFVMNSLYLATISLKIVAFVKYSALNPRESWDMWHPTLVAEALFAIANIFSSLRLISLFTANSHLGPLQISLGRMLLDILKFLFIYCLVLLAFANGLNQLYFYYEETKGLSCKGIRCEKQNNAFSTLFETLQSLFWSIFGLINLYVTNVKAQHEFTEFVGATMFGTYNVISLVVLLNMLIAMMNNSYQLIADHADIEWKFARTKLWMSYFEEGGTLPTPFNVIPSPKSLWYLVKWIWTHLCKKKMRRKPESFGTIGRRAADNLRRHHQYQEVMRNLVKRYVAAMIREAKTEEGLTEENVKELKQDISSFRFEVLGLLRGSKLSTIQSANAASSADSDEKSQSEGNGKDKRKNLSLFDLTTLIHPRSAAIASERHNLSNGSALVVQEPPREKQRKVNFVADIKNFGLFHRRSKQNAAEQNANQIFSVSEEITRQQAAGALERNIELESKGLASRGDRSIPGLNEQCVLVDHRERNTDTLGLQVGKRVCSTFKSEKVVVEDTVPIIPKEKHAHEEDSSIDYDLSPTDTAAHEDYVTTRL
#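 system = HEK293 cells stably co-expressing mouse TRPC4beta and mu-opioid receptor | schedule = Fluo4 dye loading 45 min at room temperature, 110 s recording | measure = B-scored integrated calcium fluorescence ratio | signal = Fluo4 calcium-sensitive dye fluorescence, kinetic, 1 Hz baseline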
# TRPC4 PAM = positive allosteric modulators of TRPC4, primary screen, cell-based, mouse TRPC4beta, HEK293 mu-opioid, Fluo-4 calcium; AID 2227, 2009; 310,000 compounds, 0.42% hits; Short transient receptor potential channel 4 (Mus musculus), Q9QUQ5; DAMGO EC20, Fluo-4 Ca2+ flux; stronger effect = higher value; B-score at 10 µM;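 active = B-score of calcium response area above 5 SD of library B-scores, with initial fluorescence ratio within 5 SD of library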;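 also: B-score of integrated fluorescence ratio over time as area under calcium response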
# TRPC6 act = mouse TRPC6 channel activators, primary screen, cell-based, HEK293, membrane potential dye | Short transient receptor potential channel 6 (Mus musculus), Q61143 | HEK293-TRPC6 membrane potential dye fluorescence; stronger effect = higher value | B-score at 10 µM | 310,000 compounds, 0.13% hits;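 active = B-score of the integrated fluorescence ratio above library mean plus 3 SD, and starting fluorescence ratio within library mean plus 5 SD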;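 also: higher score means more depolarization so channel activation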
# TRPC4 inh = inhibitors of mouse TRPC4 channel, primary screen, Fluo4 calcium, HEK293 TRPC4beta/mu-opioid cells; DAMGO-evoked Fluo4 calcium flux; stronger effect = lower value; Short transient receptor potential channel 4 (Mus musculus), Q9QUQ5; B-score at 10 µM; AID 2247, 2010; 300,000 compounds, 0.39% hits;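 active = B-score over 3 SD under the library average, no early fluorescence shift, positive overall ratio signal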
#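 Assay system: TRPC4beta/mu-opioid receptor HEK293 cell line; compound dosing: single concentration per test compound; detection: Fluo4 Ca2+ flux fluorescence; evaluation: per-well B score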
# TRPC6 inh = mouse TRPC6 channel inhibitors, primary screen, cell-based, HEK293, membrane potential dye; Short transient receptor potential channel 6 (Mus musculus), Q61143; ACh-evoked depolarization; stronger effect = lower value; B-score at 10 µM; 310,000 compounds, 1.1% hits;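 active = B-score under library mean minus 3 SD, initial fluorescence not abnormally high, positive integrated signal ratio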;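 also: B-score derived from integrated fluorescence ratio over the kinetic read; more negative B-score means stronger inhibition of depolarization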
# TRPC4 spec 2 = second selectivity test of TRPC6 inhibitors: effect on mouse TRPC4 | shares compounds with TRPC6 inh | HEK293 TRPC4/MOR, membrane potential dye fluorescence; channel activated by saturating DAMGO dose | inhibition, % at 10 µM | 920 compounds, 42% hits;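 active = compounds whose fluorescence signal differed from control wells by over 3 SD, either direction, in both duplicate plates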
# TRPC4 spec = mouse TRPC4 modulation by TRPC6 hits, confirmation, selectivity assay for TRPC6 inhibitor project, cell-based, HEK293 TRPC4/mu-opioid, membrane potential dye | AID 2777, 2010 | membrane potential fluorescence | activity change, negative = inhibition, % at 10 µM | shares compounds with TRPC6 inh | 920 compounds, 61% hits;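 active = rise or fall in signal beyond 3 SD of buffer-only wells in both replicate plates, either sign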;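 also: integrated kinetic ratio of fluorescence range over baseline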
# HEK293 MPD ctr 2-1 = nonspecific membrane potential effects, parental HEK293, confirmation, counter-screen for TRPC6 inhibitor project, cell-based, second counter screen; shares compounds with TRPC6 inh; parental HEK293 membrane potential dye fluorescence; maximal acetylcholine challenge after compound addition; signal change vs control, % at 10 µM; 920 compounds, 31% hits;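 active = membrane potential signal moving either way by over 3 SD of the maximum-effect control, in both duplicate plates, meaning non-specific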
# HEK293 MPD ctr-1 = membrane potential modulation in parental HEK293, confirmation, counter-screen for TRPC6 inhibitor project, cell-based. membrane potential signal change, % at 10 µM. shares compounds with TRPC6 inh. AID 2780, 2010. parental HEK293 membrane potential dye fluorescence. 920 compounds, 60% hits;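 active = membrane potential signal shifting up or down by more than 3 SD of buffer-only wells, on both duplicate plates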
# HEK293 MPD ctr-2 = parental HEK293 membrane potential modulation, confirmation, counter-screen for TRPC6 modulator project, cell-based; shares compounds with TRPC6 inh; membrane potential dye fluorescence; membrane potential signal change, % at 10 µM; 2,400 compounds, 51% hits; AID 488924, 2010;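 active = membrane potential signal moves up or down beyond 5 SD from buffer-only wells, on both duplicate plates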
# HEK293 MPD ctr 2-2 = second check of TRPC6 modulator effects in parental HEK293 cells; 2,400 compounds, 14% hits; shares compounds with TRPC6 inh; membrane potential dye fluorescence; after compound, maximal acetylcholine stimulation; inhibition, % at 10 µM;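 active = membrane potential signal drops by more than 5 SD from the mean control signal, in both duplicate plates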;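 also: plate controls were acetylcholine ECmax control wells for no effect and buffer only wells for full effect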
# TRPC4/MOR mod = TRPC4 modulation by TRPC6 hit compounds, confirmation, selectivity assay for TRPC6 modulator project, cell-based, HEK293 TRPC4/mu-opioid, membrane potential dye, mouse | 2,400 compounds, 69% hits | membrane potential fluorescence | shares compounds with TRPC6 inh | percent change from control (negative = decrease, positive = increase), % at 10 µM;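 active = membrane potential signal moved up or down beyond 5 SD of buffer control wells, in both duplicate plates, actives on both sides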;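 also: plate controls were assay buffer wells for no effect and DAMGO maximal-effect wells for full effect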
# TRPC4/MOR inh 2 = second selectivity test of TRPC6 modulators against mouse TRPC4; inhibition, % at 10 µM; HEK293 TRPC4/mu-opioid, membrane potential dye fluorescence; stimulated with maximal-effect DAMGO; shares compounds with TRPC6 inh; 2,400 compounds, 55% hits;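 active = drop in membrane potential signal beyond 5 SD of the control wells in both duplicate plates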;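 also: TRPC4 counter screen for TRPC6 hits run under conditions tuned for TRPC6 not TRPC4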
# TRPC6 block conf = mouse TRPC6 channel inhibitors, confirmation, HEK293 cells, membrane potential dye, duplicate | inhibition, % at 10 µM | 3,300 compounds, 43% hits | ACh-evoked depolarization | shares compounds with TRPC6 inh;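 active = fluorescence ratio falls more than 5 SD below the full-stimulation control mean, in both duplicate runs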;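 also: integrated fluorescence ratio of peak minus minimum over baseline after agonist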
# TRPC6 act confirm = mouse TRPC6 channel activators, confirmation, HEK293 cells, membrane potential dye, duplicate | shares compounds with TRPC6 inh | HEK293-TRPC6 membrane potential dye fluorescence, FDSS | activation, % at 10 µM | 2,800 compounds, 11% hits;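 active = ratio signal rise beyond 5 SD above unstimulated control wells' mean, seen in both duplicate runs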;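 also: plate controls were buffer EC0 wells for no effect and acetylcholine ECmax response for full effect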
# An asterisk follows results filed as active; i = inactive; / = not tested or not shown.
SMILES,TRPC4 act,TRPC4 PAM,TRPC6 act,TRPC4 inh,TRPC6 inh,HEK293 MPD ctr-2,HEK293 MPD ctr 2-2,TRPC4/MOR mod,TRPC4/MOR inh 2,TRPC6 block conf,TRPC6 act confirm,others
O=C(O)CCC(=O)NCCn1c(-c2ccccc2)csc1=Nc1ccccc1,i,i,i,i,i,/,/,/,/,/,/,
O=C1N/C(=N\S(=O)(=O)Cc2ccccc2)S/C1=C/c1cc([N+](=O)[O-])ccc1O,i,i,13*,i,i,177%*,i,33%*,i,i,122%*,
Cc1cccn2c(=O)c(/C=C(\C#N)C(=O)NC3CCS(=O)(=O)C3)c(N3CC(C)OC(C)C3)nc12 (stereo not drawn),i,i,i,i,-5*,i,i,-14%*,i,i,i,
Cc1cccc(-c2nc(NCCCN(C)C)c3ccccc3n2)c1,i,i,i,i,-7.9*,/,/,/,/,76%*,i,TRPC4 spec 2=50%*;TRPC4 spec=-20%*;HEK293 MPD ctr 2-1=i;HEK293 MPD ctr-1=-242%*
C(#Cc1ccccc1)C[N+]1(CC#Cc2ccccc2)CCCCC1,i,i,i,i,-9.1*,/,/,/,/,66%*,i,TRPC4 spec 2=i;TRPC4 spec=-0.2%*;HEK293 MPD ctr 2-1=i;HEK293 MPD ctr-1=0.7%*
Cc1oc(-c2ccc(Cl)cc2)nc1CN1CCC(C(=O)NCc2ccco2)CC1,i,i,12*,-6*,i,i,i,8.0%*,72%*,/,122%*,
Cc1nc2cc(C(F)(F)F)ccc2n1C1CCN(CC(=O)N2CCOCC2)CC1,i,i,i,i,-5.2*,i,i,i,i,i,i,
CCCCN1CCc2c1nc1ccc(Br)cc1c2N,i,i,i,i,-6.3*,-132%*,98%*,-37%*,93%*,88%*,i,
Cc1ccc(-c2n[nH]c(=S)n2Cc2ccccc2)cc1,i,i,i,i,-5*,i,i,i,i,i,i,
Nc1c2c(nc3ccc(Br)cc13)N(Cc1ccccc1)CC2,i,i,i,i,i,/,/,/,/,/,/,
O=C(COc1ccc(Br)cc1CO)Nc1ccc(F)cc1,i,i,i,i,i,/,/,/,/,/,/,
CCOc1ccccc1NC(=O)CCCc1ccc(OC)c(C)c1,i,i,i,i,i,/,/,/,/,/,/,
Cc1cc(C(=O)NC2CCCN(Cc3ccc(Cl)cc3)C2)c(C)o1 (stereo not drawn),i,i,i,i,i,/,/,/,/,/,/,
CCN(CC)c1ccc(/C=N/Nc2nc3ccccc3[nH]2)cc1,i,i,i,i,-7.7*,/,/,/,/,i,i,TRPC4 spec 2=43%*;TRPC4 spec=-18%*;HEK293 MPD ctr 2-1=i;HEK293 MPD ctr-1=-235%*
COc1ccc(C(CNC(=O)c2cncc(Br)c2)N(C)C)cc1 (stereo not drawn),i,i,i,/,i,/,/,/,/,/,/,
CCOC(=O)c1sc2ncnc(N3CCN(CC)CC3)c2c1C,i,i,i,i,-5.5*,-128%*,i,-21%*,41%*,i,i,
O=C(NCCc1ccc(F)cc1)Nc1ccc([N+](=O)[O-])cc1,i,i,i,i,i,/,/,/,/,/,/,
CC(C)NC(=O)C(Cc1ccccc1)N1C(=O)c2ccccc2C1=O (stereo not drawn),i,i,i,i,i,/,/,/,/,/,/,
CC(=O)N1c2ccc(S(=O)(=O)NCCc3ccc(S(N)(=O)=O)cc3)cc2CC1C (stereo not drawn),i,i,i,i,i,/,/,/,/,/,/,
O=C(c1ccco1)N1CCCC(c2nc3c(nnn3Cc3cccc(Cl)c3)c(=O)[nH]2)C1 (stereo not drawn),i,i,i,i,-5.2*,i,i,17%*,i,50%*,i,
CNC(=O)c1ccc(Nc2nnc(C)c3ccccc23)cc1,i,i,i,i,-5.5*,-99%*,i,i,i,i,i,
CCCCCCCCCCCCOC(=O)C[N+](C)(C)C,i,i,i,-6*,-6.9*,/,/,/,/,56%*,i,TRPC4 spec 2=i;TRPC4 spec=0.8%*;HEK293 MPD ctr 2-1=324%*;HEK293 MPD ctr-1=i
